Tests used:
[1] = target: T1, Metabotropic glutamate receptor 5 (Rattus norvegicus, UniProt P31424); experiment: Positive allosteric modulation at rat mGluR5 expressed in HEK293 cells by calcium mobilization assay; assay type: functional, cell-based
Outline: (§1)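 HEK293 cells stably expressing rat mGlu5 were run in a 'triple add' calcium mobilization assay that detects agonism, PAM and NAM activity together. Response amplitude was expressed as % of the maximal response to 100 µM glutamate. Values are the mean of three or more independent determinations.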

[2] = target: Metabotropic glutamate receptor 5 (Rattus norvegicus) (UniProt P31424); experiment: Positive allosteric modulation at rat mGluR5 expressed in HEK293 cells assessed as amplitude of response at 30 uM by calcium mobilization assay relative to glutamate; assay type: functional, cell-based
Metabotropic glutamate receptor 5 (Rattus norvegicus), sequence (P31424 21-1203 limits assumed): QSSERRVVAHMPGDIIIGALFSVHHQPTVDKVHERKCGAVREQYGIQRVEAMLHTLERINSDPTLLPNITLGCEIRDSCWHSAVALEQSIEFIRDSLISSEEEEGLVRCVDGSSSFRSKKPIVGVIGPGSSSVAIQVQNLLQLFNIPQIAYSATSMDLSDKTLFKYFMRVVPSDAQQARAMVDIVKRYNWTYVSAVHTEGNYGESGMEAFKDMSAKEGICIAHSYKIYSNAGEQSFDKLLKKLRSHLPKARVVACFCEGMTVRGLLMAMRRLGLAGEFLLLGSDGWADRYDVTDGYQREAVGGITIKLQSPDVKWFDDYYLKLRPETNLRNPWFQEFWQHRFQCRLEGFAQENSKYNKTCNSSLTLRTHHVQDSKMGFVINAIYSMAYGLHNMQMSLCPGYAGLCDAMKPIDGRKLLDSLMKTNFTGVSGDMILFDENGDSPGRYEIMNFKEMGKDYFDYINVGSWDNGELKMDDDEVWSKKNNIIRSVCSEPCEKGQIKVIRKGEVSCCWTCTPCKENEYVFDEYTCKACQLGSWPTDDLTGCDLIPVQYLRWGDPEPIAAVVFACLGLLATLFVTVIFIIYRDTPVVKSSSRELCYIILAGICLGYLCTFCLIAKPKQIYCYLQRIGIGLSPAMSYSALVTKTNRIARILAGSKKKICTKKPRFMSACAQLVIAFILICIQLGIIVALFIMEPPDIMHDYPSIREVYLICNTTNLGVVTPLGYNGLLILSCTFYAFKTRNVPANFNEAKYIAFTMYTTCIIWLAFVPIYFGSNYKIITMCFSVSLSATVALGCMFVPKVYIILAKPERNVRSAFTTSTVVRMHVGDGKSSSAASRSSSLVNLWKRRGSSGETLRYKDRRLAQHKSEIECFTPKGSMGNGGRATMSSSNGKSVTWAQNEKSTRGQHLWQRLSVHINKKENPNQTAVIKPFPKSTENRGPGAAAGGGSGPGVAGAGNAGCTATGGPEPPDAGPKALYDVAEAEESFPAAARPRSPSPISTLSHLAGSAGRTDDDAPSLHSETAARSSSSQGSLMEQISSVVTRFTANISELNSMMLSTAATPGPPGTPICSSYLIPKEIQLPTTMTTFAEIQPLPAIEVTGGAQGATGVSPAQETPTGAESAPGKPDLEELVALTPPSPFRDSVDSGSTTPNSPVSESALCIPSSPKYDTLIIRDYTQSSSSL
Outline: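 HEK293 cells stably expressing rat mGlu5 were used in a calcium mobilization assay. Test compound was given at 30 µM, and response amplitude is expressed as percent of the maximal response to 100 µM glutamate. Values are the average of three or more independent determinations.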

[3] = Drug metabolism in human liver microsomes assessed as compound metabolized at 1 uM after 15 mins; assay type: ADME; details: read-out: Drug metabolism
Outline: (§2)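 Test compound at 1 µM was incubated for 15 min with liver microsomes (human for HLM, rat for RLM). Read-out was % of compound metabolized.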

[4] = Drug metabolism in rat liver microsomes assessed as compound metabolized at 1 uM after 15 mins; assay type: ADME; details: read-out: Drug metabolism; outline: as §2
[5] = target: T1, Metabotropic glutamate receptor 5; experiment: Negative allosteric modulation at rat mGluR5 expressed in HEK293 cells by calcium mobilization assay; assay type: functional, cell-based; details: read-out: pIC50 (converted); outline: as §1
[6] = target: Metabotropic glutamate receptor 5 (Rattus norvegicus) (UniProt P31424); experiment: Negative allosteric modulation at rat mGluR5 expressed in HEK293 cells by calcium mobilization assay relative to glutamate; details: 30 uM

T1 sequence (P31424 whole entry): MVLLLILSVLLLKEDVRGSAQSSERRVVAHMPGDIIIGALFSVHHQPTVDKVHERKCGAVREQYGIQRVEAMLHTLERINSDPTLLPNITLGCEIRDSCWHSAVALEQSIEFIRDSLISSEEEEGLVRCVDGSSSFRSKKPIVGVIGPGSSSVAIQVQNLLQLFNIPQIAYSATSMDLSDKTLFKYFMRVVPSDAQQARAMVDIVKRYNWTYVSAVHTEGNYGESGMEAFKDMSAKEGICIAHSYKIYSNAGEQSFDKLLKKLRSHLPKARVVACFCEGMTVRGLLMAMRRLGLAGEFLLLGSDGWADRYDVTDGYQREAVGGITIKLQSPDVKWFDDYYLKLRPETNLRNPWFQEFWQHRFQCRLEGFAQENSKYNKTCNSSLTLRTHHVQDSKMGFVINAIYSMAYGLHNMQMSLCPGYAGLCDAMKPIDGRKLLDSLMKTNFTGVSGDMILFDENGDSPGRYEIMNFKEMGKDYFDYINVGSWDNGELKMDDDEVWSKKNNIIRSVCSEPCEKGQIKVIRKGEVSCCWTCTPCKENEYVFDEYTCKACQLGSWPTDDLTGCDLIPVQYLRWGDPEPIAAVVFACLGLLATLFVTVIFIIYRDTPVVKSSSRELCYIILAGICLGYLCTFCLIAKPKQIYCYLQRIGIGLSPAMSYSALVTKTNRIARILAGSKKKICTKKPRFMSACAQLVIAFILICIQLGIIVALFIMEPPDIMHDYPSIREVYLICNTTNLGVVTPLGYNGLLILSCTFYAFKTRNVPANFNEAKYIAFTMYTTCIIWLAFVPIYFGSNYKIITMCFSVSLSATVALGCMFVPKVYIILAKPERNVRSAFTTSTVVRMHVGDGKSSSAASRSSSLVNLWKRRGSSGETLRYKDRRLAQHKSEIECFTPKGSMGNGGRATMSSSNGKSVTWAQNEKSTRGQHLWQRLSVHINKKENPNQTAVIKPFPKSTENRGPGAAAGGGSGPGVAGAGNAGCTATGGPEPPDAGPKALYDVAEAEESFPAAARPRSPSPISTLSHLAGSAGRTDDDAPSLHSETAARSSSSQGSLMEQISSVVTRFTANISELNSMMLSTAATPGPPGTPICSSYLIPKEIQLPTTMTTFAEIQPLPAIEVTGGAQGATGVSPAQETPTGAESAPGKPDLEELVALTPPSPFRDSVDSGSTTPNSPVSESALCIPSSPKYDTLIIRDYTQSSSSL

Cc1ccnc(-n2ccc3nc(COc4ccccc4)cn3c2=O)c1
EC50 [1]: 5100 nM | Emax [2]: 64%

Cn1ccc2nc(COc3ccccc3)cn2c1=O
EC50 [1]: > 10000 nM | Emax [2]: 67%

Cc1nc(-n2ccc3nc(COc4ccccc4)cn3c2=O)ccc1F
EC50 [1]: 375 nM | Emax [2]: 77% | metabolised at 0.25 h, 1 µM [3]: 8% | metabolised at 0.25 h, 1 µM [4]: 50%

O=C1N(c2ccc(F)cc2)CCc2nc(COc3ccccc3)c(Cl)n21
IC50 [5]: 132 nM | IC50 [6]: 133 nM

Cc1ccc(-n2ccc3nc(COc4ccccc4)cn3c2=O)nc1
EC50 [1]: 2000 nM | Emax [2]: 84%

Cc1cccc(OCc2cn3c(n2)CCN(c2ccc(F)cc2)C3=O)c1
EC50 [1]: 285 nM | Emax [2]: 47%

O=c1[nH]ccc2nc(COc3ccccc3)cn12
EC50 [1]: > 30000 nM | Emax [2]: 19%

O=c1n(-c2ccc(F)cc2)ccc2nc(COc3cccnc3)cn12
EC50 [1]: > 10000 nM | Emax [2]: 65%

Cc1cccc(-n2ccc3nc(COc4ccccc4)cn3c2=O)n1
EC50 [1]: 3580 nM | Emax [2]: 64%

O=c1n(-c2cccc(F)c2)ccc2nc(COc3ccccc3)cn12
EC50 [1]: 514 nM | Emax [2]: 69% | metabolised at 0.25 h, 1 µM [3]: 47% | metabolised at 0.25 h, 1 µM [4]: 71%

Cc1c(COc2ccccc2)nc2n1C(=O)N(c1ccc(F)cc1)CC2
metabolised at 0.25 h, 1 µM [3]: 21% | metabolised at 0.25 h, 1 µM [4]: 46% | IC50 [5]: 525 nM | IC50 [6]: 529 nM

Cc1cc(N2CCc3nc(COc4ccccc4)cn3C2=O)ncc1F
EC50 [1]: 371 nM | Emax [2]: 87%

O=C1N(c2ccc(F)cn2)CCc2nc(COc3ccccc3)cn21
EC50 [1]: 359 nM | Emax [2]: 66% | metabolised at 0.25 h, 1 µM [3]: 1% | metabolised at 0.25 h, 1 µM [4]: 14%

O=c1n(-c2ccc(F)cc2)ccc2nc(COc3ccccn3)cn12
EC50 [1]: 3170 nM | Emax [2]: 88%

O=c1n(-c2ccc(F)cc2)ccc2nc(COc3cccc(F)c3)cn12
EC50 [1]: 230 nM | Emax [2]: 91% | metabolised at 0.25 h, 1 µM [3]: 13% | metabolised at 0.25 h, 1 µM [4]: 28%

Cc1nc(N2CCc3nc(COc4ccccc4)cn3C2=O)ccc1F
EC50 [1]: 183 nM | Emax [2]: 91% | metabolised at 0.25 h, 1 µM [3]: 31% | metabolised at 0.25 h, 1 µM [4]: 93%

Cc1ccc(N2CCc3nc(COc4ccccc4)cn3C2=O)nc1
EC50 [1]: 485 nM | Emax [2]: 74% | metabolised at 0.25 h, 1 µM [3]: 35% | metabolised at 0.25 h, 1 µM [4]: 98%
